Values after ≈ are worked out from the molar mass of the structure shown.
Experiments:
PBMC = test: Cytotoxicity against human PBMC after 24 hrs by MTT assay; type: cell-based
How it was run: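 Human peripheral blood mononuclear cells in RPMI-1640 with 10% fetal calf serum, 2 mM L-glutamine and gentamicin, 37 °C, 5% CO2. Seeded at 1.5–2.0 × 10⁵ cells/well. After 24 h, treated overnight in serum-free medium. Viability by MTT (2 mg/mL, 4 h); formazan dissolved in DMSO; OD540 minus OD620. Cytotoxicity % = [1 − OD treated/OD control] × 100; IC50 from dose-response curves. Four parallels, two independent experiments.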

[1] = Selectivity index, ratio of IC50 for human PBMC to MIC for Mycobacterium tuberculosis H37Rv 331/88 after 14 days; type: functional
How it was run: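 SI = PBMC IC50 (MTT cytotoxicity) divided by the MIC against the named M. tuberculosis strain. MIC taken after 14 days of incubation at 37 °C by the micromethod.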

[2] = test system: Mycobacterium tuberculosis; test: Antimycobacterial activity against Mycobacterium tuberculosis H37Rv 331/88 after 21 days by micromethod; type: functional; conditions: H37Rv 331/88, 504 h
How it was run: (§1)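 Micromethod in Sula semisynthetic medium, with compounds added as DMSO solutions at 1000, 500, 250, 125, 62, 32, 16, 8, 4, 2, 1, 0.5, 0.25. Inoculum dilutions: H37Rv 10^-3; M. avium 330/88 10^-5; M. kansasii 235/80 10^-4; M. kansasii 6509/96 10^-5. Incubated at 37 °C, read at 14 and 21 days, and at 7 days for M. kansasii. MIC was the lowest concentration inhibiting growth.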

Mycobacterium kansasii [3] = test: Antimycobacterial activity against Mycobacterium kansasii; type: functional
Mycobacterium avium [4] = test: Antimycobacterial activity against multidrug-resistant Mycobacterium avium 330/88 after 14 days by micromethod; type: functional; conditions: 330/88, 336 h; how it was run: as §1
Mycobacterium kansasii [5] = test: Antimycobacterial activity against Mycobacterium kansasii 235/80 after 14 days by micromethod; type: functional; conditions: 235/80, 336 h; how it was run: as §1
Mycobacterium avium [6] = test: Antimycobacterial activity against Mycobacterium avium; type: functional
Mycobacterium avium [7] = test: Antimycobacterial activity against multidrug-resistant Mycobacterium avium 330/88 after 21 days by micromethod; type: functional; conditions: 330/88, 504 h; how it was run: as §1
Mycobacterium kansasii [8] = test: Antimycobacterial activity against Mycobacterium kansasii 6509/96 after 21 days by micromethod; type: functional; conditions: 6509/96, 504 h; how it was run: as §1
Mycobacterium kansasii [9] = test: Antimycobacterial activity against Mycobacterium kansasii 6509/96 after 7 days by micromethod; type: functional; conditions: 6509/96, 168 h; how it was run: as §1
Mycobacterium kansasii [10] = test: Antimycobacterial activity against Mycobacterium kansasii 235/80 after 21 days by micromethod; type: functional; conditions: 235/80, 504 h; how it was run: as §1
[11] = Lipophilicity, log P of the compound; type: physicochemical; conditions: octanol/water
[12] = test system: Mycobacterium tuberculosis; test: Antimycobacterial activity against Mycobacterium tuberculosis H37Rv 331/88 after 14 days by micromethod; type: functional; conditions: H37Rv 331/88, 336 h; how it was run: as §1
Mycobacterium kansasii [13] = test: Antimycobacterial activity against Mycobacterium kansasii 6509/96 after 14 days by micromethod; type: functional; conditions: 6509/96, 336 h; how it was run: as §1
Mycobacterium kansasii [14] = test: Antimycobacterial activity against Mycobacterium kansasii 235/80 after 7 days by micromethod; type: functional; conditions: 235/80, 168 h; how it was run: as §1
[15] = test system: Mycobacterium tuberculosis; test: Antimycobacterial activity against drug-sensitive Mycobacterium tuberculosis; type: functional
Lichtheimia corymbifera [16] = test: Antifungal activity against Absidia corymbifera 272 after 24 hrs by broth microdilution method; type: functional; conditions: Lichtheimia corymbifera, 272, 24 h
Nakaseomyces glabratus [17] = test: Antifungal activity against Candida glabrata 20/I after 24 hrs by broth microdilution method; type: functional
Lichtheimia corymbifera [18] = test: Antifungal activity against Absidia corymbifera 272 after 48 hrs by broth microdilution method; type: functional; conditions: Lichtheimia corymbifera, 272, 48 h
Trichosporon beigelii [19] = test: Antifungal activity against Trichosporon beigelii 1188 after 48 hrs by broth microdilution method; type: functional; conditions: Trichosporon beigelii, 1188, 48 h
Candida tropicalis [20] = test: Antifungal activity against Candida tropicalis 156 after 48 hrs by broth microdilution method; type: functional; conditions: Candida tropicalis, 156, 48 h
Candida tropicalis [21] = test: Antifungal activity against Candida tropicalis 156 after 24 hrs by broth microdilution method; type: functional; conditions: Candida tropicalis, 156, 24 h
Aspergillus fumigatus [22] = test: Antifungal activity against Aspergillus fumigatus 231 after 48 hrs by broth microdilution method; type: functional; conditions: Aspergillus fumigatus, 231, 48 h
Trichosporon beigelii [23] = test: Antifungal activity against Trichosporon beigelii 1188 after 24 hrs by broth microdilution method; type: functional; conditions: Trichosporon beigelii, 1188, 24 h
Nakaseomyces glabratus [24] = test: Antifungal activity against Candida glabrata 20/I after 48 hrs by broth microdilution method; type: functional
Candida albicans [25] = test: Antifungal activity against Candida albicans ATCC 44859 after 48 hrs by broth microdilution method; type: functional; conditions: ATCC 44859, 48 h
Pichia kudriavzevii [26] = test: Antifungal activity against Candida krusei E28 after 48 hrs by broth microdilution method; type: functional; conditions: E28, 48 h
[27] = test system: Trichophyton mentagrophytes; test: Antifungal activity against Trichophyton mentagrophytes after 48 hrs by broth microdilution method; type: functional
Aspergillus fumigatus [28] = test: Antifungal activity against Aspergillus fumigatus 231 after 24 hrs by broth microdilution method; type: functional; conditions: Aspergillus fumigatus, 231, 24 h
Pichia kudriavzevii [29] = test: Antifungal activity against Candida krusei E28 after 24 hrs by broth microdilution method; type: functional; conditions: E28, 24 h
Candida albicans [30] = test: Antifungal activity against Candida albicans ATCC 44859 after 24 hrs by broth microdilution method; type: functional; conditions: ATCC 44859, 24 h
[31] = test system: Trichophyton mentagrophytes; test: Antifungal activity against Trichophyton mentagrophytes after 24 hrs by broth microdilution method; type: functional

Row | SMILES | MIC [2] | MIC (Mycobacterium kansasii [3]) | MIC (Mycobacterium avium [4]) | MIC (Mycobacterium kansasii [5]) | MIC (Mycobacterium avium [6]) | MIC (Mycobacterium avium [7]) | MIC (Mycobacterium kansasii [8]) | MIC (Mycobacterium kansasii [9]) | MIC (Mycobacterium kansasii [10]) | logP [11] | MIC [12] | MIC (Mycobacterium kansasii [13]) | MIC (Mycobacterium kansasii [14]) | MIC [15] | also measured
1 | CC(=O)N[C@@H](Cc1ccccc1)C(=O)Oc1ccc(Cl)cc1C(=O)Nc1ccc(Cl)c(Cl)c1 | 1 µM (≈ 0.506 µg/mL) | 1 µM (≈ 0.506 µg/mL) | 8 µM (≈ 4.05 µg/mL) | 2 µM (≈ 1.01 µg/mL) | 1 µM (≈ 0.506 µg/mL) | 8 µM (≈ 4.05 µg/mL) | 4 µM (≈ 2.02 µg/mL) | 1 µM (≈ 0.506 µg/mL) | 4 µM (≈ 2.02 µg/mL) | 5.12 | 0.5 µM (≈ 0.253 µg/mL) | 2 µM (≈ 1.01 µg/mL) | 1 µM (≈ 0.506 µg/mL) | 1 µM (≈ 0.506 µg/mL) | IC50 (PBMC): 44 µM; Selectivity Index [1]: 88
2 | CC(=O)N[C@@H](Cc1ccccc1)C(=O)Oc1ccc(Cl)cc1C(=O)Nc1ccc(Br)cc1 | 2 µM (≈ 1.03 µg/mL) | 1 µM (≈ 0.516 µg/mL) | 4 µM (≈ 2.06 µg/mL) | 4 µM (≈ 2.06 µg/mL) | 1 µM (≈ 0.516 µg/mL) | 8 µM (≈ 4.13 µg/mL) | 8 µM (≈ 4.13 µg/mL) | 4 µM (≈ 2.06 µg/mL) | 4 µM (≈ 2.06 µg/mL) | 4.83 | 2 µM (≈ 1.03 µg/mL) | 4 µM (≈ 2.06 µg/mL) | 4 µM (≈ 2.06 µg/mL) | 1 µM (≈ 0.516 µg/mL) | MIC (Lichtheimia corymbifera [16]): 125 µM (≈ 64.5 µg/mL); MIC (Nakaseomyces glabratus [17]): > 125 µM; MIC (Lichtheimia corymbifera [18]): > 125 µM; MIC (Trichosporon beigelii [19]): > 125 µM; MIC (Candida tropicalis [20]): > 125 µM; MIC (Candida tropicalis [21]): > 125 µM; MIC (Aspergillus fumigatus [22]): > 125 µM; MIC (Trichosporon beigelii [23]): 125 µM (≈ 64.5 µg/mL); MIC (Nakaseomyces glabratus [24]): > 125 µM; MIC (Candida albicans [25]): > 125 µM; MIC (Pichia kudriavzevii [26]): > 125 µM; MIC [27]: > 125 µM; MIC (Aspergillus fumigatus [28]): 125 µM (≈ 64.5 µg/mL); MIC (Pichia kudriavzevii [29]): 125 µM (≈ 64.5 µg/mL); MIC (Candida albicans [30]): 125 µM (≈ 64.5 µg/mL); MIC [31]: > 125 µM
